From PubChem
The sample as a whole holds a higher share of hits than the screen did.
HUVEC inhibit: inhibitors of human endothelial cell proliferation | HUVEC proliferation, CellTiter-Glo luminescence, 72 h; active compounds read low | viability, % at 10 µM (by protocol) | 86,000 compounds, 1.1% hits;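 active means viability at or below 30%; inactive means viability above 30%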;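 further: 100% = median luminescence of DMSO-only cell control wells on each plate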
H69AR growth 86K: blocks growth of human H69AR lung tumor cells; H69AR lung tumor viability, ATP luminescence, 72 h; active compounds read low; viability, % at 10 µM; 85,000 compounds, 6% hits;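 active means viability at or below 40%; inactive means viability above 40%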;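 further: multidrug resistant small cell line overexpressing MRP-1 efflux transporter; 100% = mean luminescence of untreated control wells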
Fibroblast inh: blocks proliferation of human lung fibroblasts; LL 47 human lung fibroblast viability, ATP luminescence; active compounds read low; viability, % at 10 µM; 85,000 compounds, 1.1% hits; AID 719;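 active means viability at or below 50% in the single dose screen; inactive means viability above 50%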;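 further: compound exposure lasted 72 h before the ATP readout; 100% = median luminescence of untreated cell-only wells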
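material = human LL 47 lung fibroblast cells | dosing = compounds added from tenfold dosing solution, 0.1% DMSO final | timing = overnight cell rest, 72 h compound treatment at 37 °C | measured by = CellTiter-Glo luminescence measuring cellular ATP | evaluation = % viability versus median cells-only luminescence | control set = cell-only wells, no compound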
HCT116 PTEN-null: suppresses growth of cells with PTEN deletion; viability, % at 10 µM; 140,000 compounds, 1.2% hits; AID 827; HCT116 PTEN-null viability, CellTiter-Glo, 60 h; active compounds read low;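 active means viability at or below a set limit, 4 SD under the median of all tested compounds, cut at about 3.7% in these data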;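 further: PTEN knockout HCT116 line with beta catenin targeted HCT116 as companion control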
bCat KO growth: beta-catenin-lacking colon tumor cell growth suppression. HCT116 beta-catenin knockout viability, CellTiter-Glo, 60 h; active compounds read low. viability, % at 10 µM. 140,000 compounds, 1.5% hits;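 active means viability at or under a set limit, the compound median less 4 SD, cut at about 6% in these data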;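 further: 0% = Hyamine 1622 control at 20 µM and 100% = untreated cell control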
Active calls of the source: *; / = not tested or not shown.

SMILES	HUVEC inhibit	H69AR growth 86K	Fibroblast inh	HCT116 PTEN-null	bCat KO growth
COCCCn1c(-c2ccco2)nc2ccccc2c1=O	95	96	97	88	92
COc1ccccc1N1CCN(C(=O)c2ccc(Cl)c(S(=O)(=O)NCc3ccco3)c2)CC1	55	23*	68	29	28
Cc1ccc(C2CC2C(=O)NNC(=S)Nc2cccc(Cl)c2)cc1 (stereo unspecified)	69	17*	91	80	85
CN1CCN(C2=Cc3ccccc3Sc3cc(F)c(F)cc32)CC1	6.7*	7.1*	89	43	40
CCc1cc(-c2n[nH]c(=S)n2Cc2ccccc2)cs1	/	/	/	82	85
COc1ccc(-c2nnc(SCC#CCO)o2)cc1OC	102	31*	97	111	97
COc1ccccc1/C=C(/CC(=O)NCc1ccc2c(c1)OCO2)c1nc2ccccc2s1	/	/	/	76	88
CC(C)(C)c1ccc(C(=O)CCCSC2=C(C#N)C(c3ccco3)C3=C(CCCC3=O)N2)cc1 (stereo unspecified)	68	49	81	53	62
CCN(c1ccccc1)S(=O)(=O)c1ccc(Cl)c(NC(=O)CSc2n[nH]c(N)n2)c1	/	/	/	96	93
CN1/C(=C/C(=O)c2cccs2)Sc2ccccc21	74	47	90	64	65
O=C(Nc1ccccc1-c1nc2ccccc2[nH]1)c1sc2ccccc2c1Cl	/	/	/	1.9*	4.0*
COc1ccc(Oc2c(Cl)cnn(-c3ccc(F)cc3)c2=O)cc1	/	/	/	93	95
CCOC(=O)C1CCN(C(=O)c2c(C)oc3c2C(=O)c2ccccc2C3=O)CC1	/	/	/	0.7*	1.1*
CC1=CC(C)(C)[N+](C)=CN1c1ccccc1	/	/	/	88	90
CC(C)c1ccccc1NC(=O)COC(=O)Cc1ccsc1	/	/	/	87	83
CCn1c(SCCC(=O)Nc2ccccc2)nnc1-c1ccc(OC)cc1	95	84	99	100	103
COc1ccc(C(=O)Nc2ccc(N3CCN(C(=O)C(C)C)CC3)cc2)cc1[N+](=O)[O-]	/	/	/	104	88
CCn1ncc(CNC(=O)C2(C)CC2(Cl)Cl)c1C (stereo unspecified)	/	/	/	102	91
O=[N+]([O-])c1ccc(/C=N/Nc2nc(N3CCCCCC3)nc(N3CCCCCC3)n2)o1	70	28*	85	32	49
COc1ccccc1C1CC(=O)Nc2cc3c(cc21)OCCO3 (stereo unspecified)	46	22*	56	12	13
Cc1cc(NC(=O)CCNS(=O)(=O)c2cc(Br)cnc2N)ccc1Br	48	31*	91	71	71
Cc1cccc(-n2c(SCC(=O)N3CC(=O)Nc4ccccc43)nc3ccccc3c2=O)c1C	/	/	/	36	50
CC(C)CN=C(NS(=O)(=O)c1ccccc1)C(Cl)(Cl)Cl	/	/	/	4	4.7*
Cc1nn(-c2nc3ccccc3s2)c(N)c1Sc1ccc(F)cc1	59	9.7*	18*	15	32
COC(=O)c1[nH]c2cc(C)ccc2c1NC(=O)CN1CCCc2ccccc21	/	/	/	4	5.5*
SMILES	HUVEC inhibit	H69AR growth 86K	Fibroblast inh	HCT116 PTEN-null	bCat KO growth
O=C(NCCc1ccncc1)Nc1cccc(Cl)c1	81	106	101	104	101
CN1CC=C2C(C#N)=C(N)C(C#N)(C#N)C(c3cccc(Cl)c3Cl)C2C1 (stereo unspecified)	71	15*	78	89	84
CCCCN(C)C(=O)C1CCC(=O)N(c2cc(OC)c(OC)c(OC)c2)C1c1ccc(OC)cc1 (stereo unspecified)	111	102	101	0.7*	0.9*
COc1ccc(OC(C)C(=O)N2CCC(C)CC2)cc1 (stereo unspecified)	108	98	109	96	87
Cc1cccc(N2CCN(C(=O)COc3cccc4c3OC(C)(C)C4)CC2)c1C	/	/	/	54	61
O=C1CC(C(=O)Nc2nccs2)C(c2ccccc2)O1 (stereo unspecified)	94	89	92	103	97
COC(=O)C1=C(C)OC(N)=C(C#N)C1c1ccccc1 (stereo unspecified)	89	91	100	104	94
CCOc1cc(/C=N/NC(=O)C(=O)NC)cc(Br)c1O	/	/	/	93	84
CC1Cc2ccccc2N1C(=O)C1CCCN(S(=O)(=O)c2cccc3cccnc23)C1 (stereo unspecified)	80	37*	82	63	60
CCCOc1c(Br)cc(C2C3=C(CCCC3=O)N(C)C3=C2C(=O)CCC3)cc1OC	/	/	/	95	97
CCN(CC)c1ccc(Nc2nc(N3CCOCC3)c3ccccc3n2)cc1	81	32*	88	21	14
COc1cc2nc(CN(C)Cc3nc4ccccc4c(=O)[nH]3)[nH]c(=O)c2cc1OC	/	/	/	91	103
COc1ccc(N(CC(=O)Nc2cc(Cl)ccc2OC)S(=O)(=O)c2c(C)noc2C)cc1	42	24*	48*	16	16
Cc1ccc(COc2ccc(/C=N/O)cc2)cc1	/	/	/	98	106
CSc1nnc(-c2sc3cc(Cl)ccc3c2Cl)n1C	62	27*	93	74	64
Oc1ccc(Nc2nc(-c3ccc4ccccc4c3)cs2)cc1	55	19*	47*	30	23
CCN(CC)S(=O)(=O)c1cccc(C(=O)NC(Cc2c[nH]c3ccccc23)c2nnc3n2CCC3)c1 (stereo unspecified)	/	/	/	94	79
O=C(CSc1nnc(Cc2ccccc2)n1Cc1ccco1)NC12CC3CC(CC(C3)C1)C2	97	71	91	78	76
COc1ccc(/C=C2/C(=O)OCc3cc(OC)c(OC)cc32)cc1	/	/	/	20	17
CCOC(=O)c1c(C)[nH]c(C(=O)CN2C(=O)NC(C)(c3ccc(C)cc3)C2=O)c1C (stereo unspecified)	97	39*	107	51	59
O=C1CSC(=S)N1CC1CCCO1 (stereo unspecified)	95	20*	93	61	68
COc1ccc(/C(N)=N/O)cc1O	/	/	/	99	101
CCOC(=O)c1nn(-c2ccccc2C)c2nc(-c3ccc(Cl)cc3)c(C#N)c(=O)n12	/	/	/	2.1*	1.7*
CCCC(=O)OCCNc1cc(SCCC(=O)OC)c2nonc2c1[N+](=O)[O-]	/	/	/	95	87
CC(=O)Nc1ccccc1O	95	89	98	104	95
SMILES	HUVEC inhibit	H69AR growth 86K	Fibroblast inh	HCT116 PTEN-null	bCat KO growth
Cc1cc(NC(=O)CSc2nc(-c3cccs3)cc(C(F)(F)F)n2)no1	42	29*	53	18	21
COc1ccc(C(CCN(Cc2ccc(OC)c(OC)c2)C(C)=O)c2ccccc2)cc1 (stereo unspecified)	/	/	/	75	77
CCOC(=O)c1c(NC(=O)C2COc3ccccc3O2)sc(C(C)=O)c1C (stereo unspecified)	23*	21*	84	63	67
COc1cc(-c2nc3ccccc3s2)ccc1O	50	40*	90	87	90
COCCOC(=O)c1[nH]c2c(c1C)C(=O)CC(c1ccc(N(C)C)cc1)C2 (stereo unspecified)	87	87	89	86	82
N#Cc1ccc(N=c2ssnc2Cl)cc1	58	2.6*	82	94	97
